Data from ChEMBL document CHEMBL4376862, “Synthesis and evaluation of novel chlorophyll a derivatives as potent photosensitizers for photodynamic therapy” (Eur J Med Chem, 2020).
Active and inactive are the calls of the source. No cut-off for these calls is given here.

Columns and labels:
[1] = Drug uptake in BALB/c nude mouse xenografted with A549 cells assessed as drug level in brain at 0.3 mg/kg, iv measured at 12 hrs by fluorescence assay; format: ADME, organism-based; conditions: in vivo
In short: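 A549 tumor-bearing mice dosed via tail vein (1 mg/kg in methods; 0.3 mg/kg in text) at tumors ~150–170 mm3, n = 3; whole-body imaging 0–24 h; at 6 and 12 h mice killed, heart, liver, spleen, lung, kidney, brain, tumor imaged ex vivo, excitation 420 nm, emission 650 nm.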

[2] = system: Cavia porcellus; experiment: Phototoxicity in guinea pig assessed as change in auricles of left ear at 4.5 mg/kg, iv in presence of 10 mW/cm2 light irradiation for 10 mins measured after 1day of light irradiation by H and E staining based microscopic analysis; format: organism-based; conditions: in vivo
[3] = Induction of singlet oxygen generation in DMF solution assessed as singlet oxygen quantum yield by measuring reduction in TEMP irradiated with 650 nanometer laser light in every 20 secs by ESR assay; format: functional
In short: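 ESR at room temperature: 9.65 GHz microwave frequency, 15 mW power, 3400–3500 G scan field, 0.8 G modulation amplitude, 15.5 s scan time, 32 scans.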

[4] = system: A549; experiment: Induction of apoptosis in human A549 cells assessed as late apoptotic cell in presence of 1J/cm2 light irradiation measured after 4 hrs by annexin V-FITC and propidium iodide staining based flow cytometric analysis (reference value: 0.05%); format: functional
In short: (§1)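 After PDT at 1 J/cm2, A549 cells collected 4 h later, stained with annexin V-FITC and propidium iodide per kit instructions; flow cytometry with at least 10,000 events per sample.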

[5] = Induction of apoptosis in human A549 cells assessed as viable cells incubated for 4 hrs under dark condition by annexin V-FITC and propidium iodide staining based flow cytometric analysis (reference value: 99.88%); format: cell-based; conditions: read-out: Activity
[6] = system: Mus musculus; experiment: Phototoxicity in ICR mouse assessed as ear weight at 0.45 mg/kg, iv followed by 10 mW/cm2 light irradiation for 10 mins at 5 days after drug challenge measured after 1 day of light irradiation (reference value: 12.9 +/- 1.4 mg); format: organism-based; conditions: in vivo
[7] = system: A549; experiment: Induction of apoptosis in human A549 cells assessed as necrotic cell in presence of 1J/cm2 light irradiation measured after 4 hrs by annexin V-FITC and propidium iodide staining based flow cytometric analysis (reference value: 0.00%); format: functional; in short: as §1
[8] = Induction of ROS generation in DMF solution assessed as slope of the photodegradation rate of DPBF at 2 uM followed by irradiation measured every 10 secs by spectrophotometric analysis; format: functional
[9] = Absorption property of compound in DMSO assessed as strong absorption wavelength at 1 x 10^-3 M by UV-spectra analysis; format: physicochemical; conditions: 1000 µM
In short: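 Stocks 1 mM in DMSO; spectra run over […] range (units as printed), 300–800 nm in 1 nm steps, room temperature, quartz cuvettes, UV-vis spectrophotometer.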

[10] = Therapeutic index, ratio of TC50 for human A549 cells under dark to IC50 for human A549 cells irradiated with 1 J/cm2 of 650 nanometer laser light; format: toxicity, cell-based; conditions: read-out: TI
In short: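 A549 cells (F-12K, 10% FBS, 37 °C, 5% CO2) seeded 24 h, then exposed to 0–10 photosensitizer for 24 h. Dark arm: MTT 48 h later. Light arm: 650 nm laser, 1 J/cm2 (25 mW/cm2, 40 s), then MTT. A570 viability relative to control, triplicate. Ratio = dark TC50 / irradiated IC50.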

[11] = system: Mus musculus; experiment: Phototoxicity in ICR mouse assessed as change in exposed neck skin 0.45 mg/kg, iv in presence of 10 mW/cm2 light irradiation for 10 mins upto 7 days measured after 1day of light irradiation by H and E staining based microscopic analysis; format: organism-based; conditions: in vivo
[12] = system: A549; experiment: Phototoxicity against human A549 cells assessed as reduction in cell proliferation irradiated with 1 J/cm2 of 650 nanometer laser light preincubated for 24 hrs measured after 48 hrs by MTT assay; format: functional, cell-based; conditions: A549, light or radiation study
In short: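 A549 cells seeded 5×10^4 cells/100 µL per well, given […] for 24 h, then 650 nm semiconductor laser at 1 J/cm2 (25 mW/cm2, 40 s); MTT 4 h, absorbance 570 nm; viability vs control; triplicate, mean ± SD.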

[13] = system: A549; experiment: Photodynamic antitumor activity against human A549 cells xenografted in BALB/c nude mouse at 0.15 mg/kg, iv followed by laser light irradiation at 120 J/cm2 measured after 14 days; format: functional, organism-based
In short: (§2)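 Male BALB/c nude mice (5–6 weeks, 14–16 g) given 2×10^6 A549 cells s.c. in 0.2 mL PBS; at 6–7 mm tumors randomized into ten groups; drug via tail vein, 650 nm diode laser 120 J/cm2 at 180 mW/cm2 24 h later; caliper volume a×b²/2, followed 14 days.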

[14] = system: A549; experiment: Induction of apoptosis in human A549 cells assessed as late apoptotic cell incubated for 4 hrs under dark condition by annexin V-FITC and propidium iodide staining based flow cytometric analysis (reference value: 0.05%); conditions: a549, 4 h
[15] = system: Cavia porcellus; experiment: Phototoxicity in guinea pig assessed as change in back skin at 4.5 mg/kg, iv in presence of 10 mW/cm2 light irradiation for 10 mins measured after 1day of light irradiation by H and E staining based microscopic analysis; format: organism-based; conditions: in vivo
[16] = Octanol/water partition coefficient, logP of compound by shake flask method; format: physicochemical
In short: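 Shake-flask method: equilibrium concentrations in octanol and water measured by UV-vis absorbance; log P taken as log of octanol/water concentration ratio (mg/L).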

[17] = system: A549; experiment: Induction of apoptosis in human A549 cells assessed as viable cells in presence of 1J/cm2 light irradiation measured after 4 hrs by annexin V-FITC and propidium iodide staining based flow cytometric analysis (reference value: 99.88%); format: functional; in short: as §1
[18] = Drug uptake in human A549 cells incubated upto 24 hrs by fluorescence spectrophotometer analysis; format: ADME, cell-based; conditions: a549, 24 h
In short: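 A549 cells (F-12K, 10% FBS, 37 °C, 5% CO2) grown in 24 wells and exposed to photosensitizer for 0.5, 1, 2, 4, 8, 12 or 24 h; cells harvested by digestion, fluorescence read on a spectrophotometer.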

[19] = system: Cavia porcellus; experiment: Phototoxicity in guinea pig assessed as change in back skin weight 4.5 mg/kg, iv followed by 10 mW/cm2 light irradiation for 10 mins measured after 1day of light irradiation (reference value: 72.4 +/- 3.1 mg); format: organism-based; conditions: in vivo, 24 h
[20] = system: A549; experiment: Photodynamic antitumor activity against human A549 cells xenografted in BALB/c nude mouse assessed as reduction in tumor volume at 0.3 mg/kg, iv incubated for 24 hrs followed by laser light irradiation at 120 J/cm2 measured up to 14 days; format: functional, organism-based; in short: as §2
[21] = Emission property of a compound in DMSO assessed as red shift at 5 uM on excitation with light at 410 to 415 nm by 3D fluorescence spectra analysis; format: physicochemical
In short: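 Stock 1 mM in DMSO, measured at […] (so in the source); excitation scanned 350–640 nm, emission 600–750 nm, 1 nm steps, room temperature, quartz cuvettes; 3D fluorescence matrix spectra recorded.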

[22] = system: A549; experiment: Induction of apoptosis in human A549 cells assessed as early apoptotic cell incubated for 4 hrs under dark condition by annexin V-FITC and propidium iodide staining based flow cytometric analysis (reference value: 0.07%); conditions: a549, 4 h

| Compound | Drug uptake [1] | Activity [2] | Activity [3] | Activity [4] | viability at 4 h [5] | Activity [6] | Activity [7] | K [8] | Activity [9] | selectivity ratio [10] | Activity [11] | IC50 [12] | Activity [13] | Activity [14] | Activity [15] | logP [16] | Activity [17] | Drug uptake [18] | Activity [19] | Activity [20] | other results |
| --- | --- | --- | --- | --- | --- | --- | --- | --- | --- | --- | --- | --- | --- | --- | --- | --- | --- | --- | --- | --- | --- |
| CCCCOC(C)c1c(C)c2cc3nc(c4c5[nH]c(cc6nc(cc1[nH]2)C(C)=C6CC)c(C)c5C(=O)C4)[C@@H](CCC(=O)NCC(=O)CCC(=O)O)[C@@H]3C (some centres undefined) | Not Active | Non-Toxic | Active | 83.88% | 89.8% | 13.5 mg | 10.92% | 0.0313 s⁻¹ | 660 to 670 nm | 8.74 | Non-Toxic | 230 nM | Active | 4.78% | Non-Toxic | 2.36 | 3.13% | Active | 75.2 mg | Active | Activity [21]: 661 to 669 nm; Activity [22]: 3.16% |
| CCC1=C(C)c2cc3[nH]c(cc4nc(c5c6[nH]c(cc1n2)c(C)c6C(=O)C5)[C@@H](CCC(=O)NCC(=O)CCC(=O)O)[C@@H]4C)c(C)c3C(C)OCCO (some centres undefined) | Not Active | Non-Toxic | Active | 67.73% | 87.8% | 12.9 mg | 0.7% | 0.027 s⁻¹ | 660 to 670 nm | 8.97 | Non-Toxic | 990 nM | Active | 4.7% | Non-Toxic | 1.59 | 2.64% | Active | 74.3 mg | Active | Activity [21]: 661 to 669 nm; Activity [22]: 4.63% |
